ChEMBL document CHEMBL4513216, “Probing the Open Global Health Chemical Diversity Library for Multistage-Active Starting Points for Next-Generation Antimalarials” (ACS Infect Dis, 2020)

Assay: Toxicity liver stage against HepG2, at 10uM
Format: cell-based
Set-up: test concentration 10 uM, cell line HepG2-A16-CD81EGFP
Conditions: human, HepG2-A16-CD81EGFP cells; read-out: INHIBITION
In short: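 Uninfected HepG2-A16-CD81EGFP cells, 3 × 10^3 per well, 1536-well, plated on prespotted compound at 10 μM final, parasite-free screening media added to match infected plates; puromycin 10 μM positive, DMSO 0.5% negative; run in parallel with 48 h PbLuc assay at 37 °C, 5% CO2; viability by CellTiter-Glo luminescence, normalized to controls.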
In the case of O=C1COc2cc(S(=O)(=O)NCCC3=CCCCC3)c(Cl)cc2N1, the cytotoxicity at 10 µM is reported as 18.6%.
With CC1N(CC2CC2)C(=O)COC12CCN(C(=O)c1ccncc1)CC2 (stereo not given) the cytotoxicity at 10 µM was -13.7%.
With COc1cccc(CNC(=O)c2nc3c(o2)CN(C(=O)N(C)C)C3)c1 the cytotoxicity at 10 µM was -1.68%.
In the case of COc1ccccc1CCNC(=O)CC1(Cn2cnnn2)CCCCC1, the cytotoxicity at 10 µM is reported as 11.3%.
In the case of O=C(Nc1ccccc1)C1=CC2(CCNCC2)c2ccccc21, the cytotoxicity at 10 µM is reported as 1.54%.
For O=C(c1ccccn1)N1Cc2ccccc2OC2(CCOCC2)C1, the cytotoxicity at 10 µM was -12.9%.
In the case of Cc1nc(C(=O)N(C)[C@@H]2CCC[C@@H](Oc3ccccc3)[C@@H]2O)co1, the cytotoxicity at 10 µM is reported as -22.6%.
With CC(C)S(=O)(=O)N1CCC(c2cc3n(n2)[C@@H](C(F)(F)F)C[C@@H](C)N3)CC1 the cytotoxicity at 10 µM was -13.5%.
Compound CSCC[C@@H]1CN2CCC[C@H]2CN1Cc1cn(C)nc1C has a cytotoxicity at 10 µM of -11.3%.
In the case of COCC(=O)N1CCCCC1c1ccnc(Nc2ncc(C)s2)n1 (stereo not given), the cytotoxicity at 10 µM is reported as -10.6%.
In the case of Fc1cc(CCNc2ccc3nccn3n2)c2c(c1)COCO2, the cytotoxicity at 10 µM is reported as 17.2%.
O=C(NCc1ccc(-n2cncn2)nc1)c1cnccn1 gave a cytotoxicity at 10 µM of -5.18%.
For COc1ccc(S(=O)(=O)C(F)(F)F)cc1NC(=O)CSCC#N, the cytotoxicity at 10 µM was -2.72%.
For Cn1cc(NC(=O)N2CCN(Cc3cscn3)CC2)ccc1=O, the cytotoxicity at 10 µM was 3.67%.
CCN(CC1CN(Cc2cccnc2)CCO1)c1cccnn1 (stereo not given) gave a cytotoxicity at 10 µM of -14%.
For c1ccc(-c2nc(CNC3CCCN(c4cccnn4)C3)no2)cc1 (stereo not given), the cytotoxicity at 10 µM was 15.9%.
CN(Cc1ccc(F)cc1)C(=O)CN1CCCCC1Cn1cncn1 (stereo not given) gave a cytotoxicity at 10 µM of 0.108%.
O=C(C1CCCC1)N1CCC2(CC1)OCCO2 gave a cytotoxicity at 10 µM of 2.53%.
CC(=O)N(C)CC(=O)NCC1(c2cccc(C)c2)CCCC1 gave a cytotoxicity at 10 µM of -2.37%.
In the case of COCCC(C)NC(=O)N1CCSC(C)(C)C1 (stereo not given), the cytotoxicity at 10 µM is reported as -3.94%.
NC(=O)C1CCCN1Cc1ccccc1NC(=O)CC(F)(F)F (stereo not given) showed a cytotoxicity at 10 µM of 13.1%.
In the case of COCC(C)NC(=O)CCCn1cnc2ccccc2c1=O (stereo not given), the cytotoxicity at 10 µM is reported as 8.43%.
CCc1cnc(CCNS(C)(=O)=O)s1 gave a cytotoxicity at 10 µM of 2.17%.
COCC1CC2(CCN(Cc3ccoc3)CC2)CN1Cc1ccccn1 (stereo not given) gave a cytotoxicity at 10 µM of -98.8%.
Compound O=C(c1cccnc1)N1CCO[C@@H]2CNC[C@@H]21 has a cytotoxicity at 10 µM of -103%.
With Cc1ccc(CN2CCCC3(CCN(S(=O)(=O)N(C)C)C3)C2)o1 (stereo not given) the cytotoxicity at 10 µM was 7.49%.
Work on Cc1cc(N2CCCN(Cc3ccc(C)o3)CC2)ccn1 yielded a cytotoxicity at 10 µM of -5.51%.
With O=C(NCCCO)c1cnc(-c2ccccc2)nc1O the cytotoxicity at 10 µM was -7.11%.
With Nc1nc2c(c(N3CCCC(CN4CCCC4=O)C3)n1)CCNCC2 (stereo not given) the cytotoxicity at 10 µM was 14.6%.
Work on CC(C)(O)CCc1cccc(C(=O)N[C@H](C(N)=O)c2ccccc2)c1 yielded a cytotoxicity at 10 µM of -4.21%.
Work on Cn1nc(C2CCCN(C(=O)Cc3ccsc3)C2)c2nccnc21 (stereo not given) yielded a cytotoxicity at 10 µM of 4.68%.
Compound Cc1cccc2cc(CNCCCN3CCOCC3)c(=O)[nH]c12 has a cytotoxicity at 10 µM of 0.127%.
For Cc1nc(CN2CCCC(NCc3sccc3C)C2)no1 (stereo not given), the cytotoxicity at 10 µM was -2.85%.
Work on O=c1[nH]c(CN2CCOC(Cn3cccn3)C2)nc2ccccc12 (stereo not given) yielded a cytotoxicity at 10 µM of -2.32%.
In the case of Cc1cccc(CN2Cc3[nH]nc(COCC4CC4)c3C2)n1, the cytotoxicity at 10 µM is reported as 3.79%.
Compound CCOCC1CN(c2ccc(C)nn2)Cc2cnn(CC)c21 (stereo not given) has a cytotoxicity at 10 µM of 9.41%.
COc1ccc(CNC(C)c2ccccc2Cl)c(OC)c1OC (stereo not given) showed a cytotoxicity at 10 µM of 8.01%.
With O=C(c1ccccc1)N1CCO[C@@H]2CN(c3ncccn3)C[C@@H]2C1 the cytotoxicity at 10 µM was -6.63%.
Compound CN(C)c1ncc(C2Nc3cc(Cl)ccc3C3=NCCCN32)cn1 (stereo not given) has a cytotoxicity at 10 µM of -32%.
c1cnc(NCc2cncc3c2CCN(CC2CC2)C3)nc1 gave a cytotoxicity at 10 µM of -101%.
Cn1cnc2c(-c3cccnc3)nc(C3CCNCC3)cc21 showed a cytotoxicity at 10 µM of -99.9%.
For Cc1noc([C@]23COC[C@H]2CN(Cc2cc(C)on2)C3)n1, the cytotoxicity at 10 µM was 0.841%.
In the case of O=C(N[C@H]1CN(Cc2ccsc2)[C@@H]2CCCO[C@H]12)C1CC1, the cytotoxicity at 10 µM is reported as 4.62%.
For Cc1ccc(N2CCN(C)c3ncccc3C2)nn1, the cytotoxicity at 10 µM was -3.77%.
Work on c1ccc(NC[C@@H]2CCC[C@@H]3CN(c4ncccn4)C[C@@H]32)nc1 yielded a cytotoxicity at 10 µM of -106%.
